In ChEMBL document CHEMBL5674884, “Ezh2 inhibition in Kras-driven lung cancer amplifies inflammation and associated vulnerabilities” (J Exp Med, 2018):
Active and inactive are the calls of the source. No cut-off for these calls is given here.

Legend:
[1] = tested on: NSCLC; experiment: Anti-tumor activity against Kras G12D/+ expressing mouse NSCLC cells xenografted in BALB/c nude mouse assessed as decrease in frequency distribution of lesions at 50 mg/kg, iv for 30 days; assay type: functional, organism-based; conditions: time 30.0 day
[2] = molecular target: Histone-lysine N-methyltransferase EZH2 (Mus musculus) (UniProt Q61188); experiment: In vivo inhibition of Ezh2 in BALB/c nude mouse xenografted with KrasG12D/+ expressing NSCLC cells (unknown origin) assessed as upregulation of H3K27ac at 50 mg/kg, iv by qRT-PCR analysis; assay type: functional, organism-based
Sequence of Histone-lysine N-methyltransferase EZH2 (Mus musculus) (Q61188 whole entry): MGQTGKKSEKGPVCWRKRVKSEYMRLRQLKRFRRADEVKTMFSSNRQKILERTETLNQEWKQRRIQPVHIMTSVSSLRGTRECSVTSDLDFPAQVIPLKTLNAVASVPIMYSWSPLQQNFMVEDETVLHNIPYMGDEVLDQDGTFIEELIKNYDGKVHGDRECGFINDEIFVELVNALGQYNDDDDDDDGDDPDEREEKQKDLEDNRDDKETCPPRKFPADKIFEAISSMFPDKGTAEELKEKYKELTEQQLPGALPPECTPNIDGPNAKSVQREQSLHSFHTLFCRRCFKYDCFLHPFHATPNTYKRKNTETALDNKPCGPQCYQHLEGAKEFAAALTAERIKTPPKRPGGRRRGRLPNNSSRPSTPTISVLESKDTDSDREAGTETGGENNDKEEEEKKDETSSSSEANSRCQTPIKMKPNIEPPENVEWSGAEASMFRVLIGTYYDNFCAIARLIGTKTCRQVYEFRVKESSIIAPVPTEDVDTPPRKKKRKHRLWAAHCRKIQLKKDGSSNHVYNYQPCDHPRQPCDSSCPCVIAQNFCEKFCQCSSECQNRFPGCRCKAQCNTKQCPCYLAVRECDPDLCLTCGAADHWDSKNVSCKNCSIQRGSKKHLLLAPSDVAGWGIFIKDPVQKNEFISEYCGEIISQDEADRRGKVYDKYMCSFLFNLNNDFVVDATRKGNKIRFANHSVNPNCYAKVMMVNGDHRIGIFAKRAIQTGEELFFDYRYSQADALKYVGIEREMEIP

[3] = tested on: NSCLC; experiment: Antiinflammatory activity in […] EZH2 inhibited mouse NSCLC cells xenografted in BALB/C mouse assessed as upregulation of NF-kappaB pathway at 50 mg/kg, iv for 10 days; assay type: functional, organism-based; conditions: time 10.0 day
Method in brief: (§1)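 Tail vein grafts of Kras G12D/+;Trp53-/- cells in nude mice, treated daily with 50 mg/kg GSK126 for 10 d (n = 4) or to humane endpoint (n = 3), or vehicle (n = 2). GFP+ tumor cells sorted by FACS, RNA-seq run, fold change taken over vehicle, and pathway activity inferred by PROGENy scoring.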

[4] = tested on: NSCLC; experiment: Upregulation of Cxcr4 gene in mouse NSCLC cells expressing KrasG12D/+; assay type: functional, cell-based
[5] = molecular target: Histone-lysine N-methyltransferase EZH2 (Homo sapiens) (UniProt Q15910); experiment: Inhibition of Ezh2 in human A549 cells assessed as enhanced NF- kappa B activity; assay type: cell-based
Sequence of Histone-lysine N-methyltransferase EZH2 (Homo sapiens) (Q15910 whole entry, looked up): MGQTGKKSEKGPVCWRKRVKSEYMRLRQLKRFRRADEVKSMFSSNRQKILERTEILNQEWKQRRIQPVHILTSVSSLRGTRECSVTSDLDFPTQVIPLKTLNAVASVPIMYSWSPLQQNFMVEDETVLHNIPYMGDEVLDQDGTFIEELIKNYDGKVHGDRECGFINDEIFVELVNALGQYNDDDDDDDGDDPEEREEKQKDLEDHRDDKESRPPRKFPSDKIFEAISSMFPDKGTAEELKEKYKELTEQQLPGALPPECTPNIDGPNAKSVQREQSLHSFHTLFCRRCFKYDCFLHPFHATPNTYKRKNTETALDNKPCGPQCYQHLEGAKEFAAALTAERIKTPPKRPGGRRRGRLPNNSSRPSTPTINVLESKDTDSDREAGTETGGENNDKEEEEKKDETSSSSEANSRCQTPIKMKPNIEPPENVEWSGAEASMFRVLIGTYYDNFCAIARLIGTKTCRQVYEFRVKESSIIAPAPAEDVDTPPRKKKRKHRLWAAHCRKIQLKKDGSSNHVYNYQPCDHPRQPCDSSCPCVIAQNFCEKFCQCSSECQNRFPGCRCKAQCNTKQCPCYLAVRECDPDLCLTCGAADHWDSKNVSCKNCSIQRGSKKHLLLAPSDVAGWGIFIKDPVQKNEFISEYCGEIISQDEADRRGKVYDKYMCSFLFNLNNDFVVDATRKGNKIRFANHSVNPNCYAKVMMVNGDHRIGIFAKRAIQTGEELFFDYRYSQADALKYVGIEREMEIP
Method in brief: (§2)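 A549 cells carrying an NF-kB-responsive element/minimal TA promoter luciferase reporter, pretreated with GSK126 or vehicle. Stimulated with TNF-a for 3 h, or continuously with TNF-a or LPS over 16 h. Luminescence read on plate reader; two-way ANOVA; three independent experiments.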

[6] = tested on: NSCLC; experiment: Antiinflammatory activity in […] EZH2 inhibited mouse NSCLC cells xenografted in BALB/C mouse assessed as upregulation of JAK/STAT pathway at 50 mg/kg, iv for 10 days; assay type: functional, organism-based; conditions: time 10.0 day; method in brief: as §1
[7] = molecular target: Histone-lysine N-methyltransferase EZH2 (Mus musculus) (UniProt Q61188); experiment: In vivo inhibition of Ezh2 in BALB/c nude mouse expressing KrasG12D/+ assessed as cleaved Caspase-3 at 50 mg/kg, iv in the presence of BTZ/NM by IHC staining; assay type: functional, organism-based
Method in brief: (§3)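 Tumors from mice given daily GSK126/vehicle then alternating BTZ/NM, stained by IHC (n = 3 animals). Lung area divided into equal fields; ten fields per animal counted automatically for immunoreactive cells.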

[8] = molecular target: Histone-lysine N-methyltransferase EZH2 (Homo sapiens) (UniProt Q15910); experiment: Inhibition of Ezh2 in human NCI-H1944 cells assessed as p65 phosphorylation by Immunoblot analysis; assay type: cell-based
Method in brief: (§4)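 A549, H1944 and H2122 cells treated continuously 5 d with GSK126 or vehicle, then replated at low confluence. Whole-cell RIPA extracts immunoblotted for phospho-p65 (S536) and total p65.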

[9] = molecular target: Histone-lysine N-methyltransferase EZH2 (Mus musculus) (UniProt Q61188); experiment: Inhibition of Ezh2 in mouse NSCLC cells co-cultured with Raw264.7 cells assessed as H3K27ac level by qRT-PCR analysis; assay type: cell-based
[10] = molecular target: Histone-lysine N-methyltransferase EZH2 (Mus musculus) (UniProt Q61188); experiment: In vivo inhibition of Ezh2 in BALB/c nude mouse xenografted with KrasG12D/+ expressing NSCLC cells (unknown origin) assessed as upregulation of H3K27ac at 50 mg/kg, iv by IHC analysis; assay type: functional, organism-based
[11] = molecular target: Histone-lysine N-methyltransferase EZH2 (Mus musculus) (UniProt Q61188); experiment: In vivo inhibition of Ezh2 in BALB/c nude mouse expressing KrasG12D/+ assessed as phospho-Akt expression at 50 mg/kg, iv in the presence of BTZ/NM by Immunoblot analysis; assay type: functional, organism-based
Method in brief: (§5)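 Mice with Kras G12D/+;Trp53-/- lung grafts given GSK126 or vehicle, randomized after 15 d to one maximum tolerated dose of BTZ and NM, and sacrificed 20 h later. Tumor lysates in RIPA with protease/phosphatase inhibitors, equal protein run on 4-12% Bis-Tris gels and immunoblotted with ECL detection for phospho-Akt, cleaved Parp1 and cleaved caspase-3.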

[12] = molecular target: Histone-lysine N-methyltransferase EZH2 (Homo sapiens) (UniProt Q15910); experiment: Inhibition of Ezh2 in human NCI-H2122 cells assessed as p65 phosphorylation by Immunoblot analysis; assay type: cell-based; method in brief: as §4
[13] = tested on: NSCLC; experiment: Antitumor activity against KrasG12D/+ expressing mouse NSCLC cells xenografted in BALB/c nude mouse assessed as reduced cell proliferation at 50 mg/kg, iv in the presence of BTZ/NM; assay type: functional, organism-based; method in brief: as §3
[14] = tested on: NSCLC; experiment: Antitumor activity against Kras G12D/+ expressing mouse NSCLC cells xenografted in BALB/c nude mouse assessed as reduction in tumor burden at 50 mg/kg, iv for 30 days; assay type: functional, organism-based; conditions: time 30.0 day
[15] = tested on: NSCLC; experiment: Antitumor activity against Kras G12D/+ expressing mouse NSCLC cells xenografted in BALB/c nude mouse assessed as reduction in lung adenoma formation at 50 mg/kg, iv for 12 days by H&E staining analysis; assay type: functional, organism-based; conditions: time 12.0 day
[16] = molecular target: Histone-lysine N-methyltransferase EZH2 (Mus musculus) (UniProt Q61188); experiment: In vivo inhibition of Ezh2 in BALB/c nude mouse expressing Kras G12D/+ assessed as reduction of Akt phosphorylation at 50 mg/kg, iv by immunoblotting analysis; assay type: functional, organism-based; method in brief: as §5
[17] = tested on: NSCLC; experiment: Antiinflammatory activity in […] EZH2 inhibited mouse NSCLC cells xenografted in BALB/C mouse assessed as upregulation of TNF-alpha pathway at 50 mg/kg, iv for 10 days; assay type: functional, organism-based; conditions: time 10.0 day; method in brief: as §1
[18] = molecular target: Histone-lysine N-methyltransferase EZH2 (Mus musculus) (UniProt Q61188); experiment: In vivo inhibition of Ezh2 in BALB/c nude mouse expressing KrasG12D/+ assessed as Erk1/2 phosphorylation at 50 mg/kg, iv in the presence of BTZ/NM by IHC staining; assay type: functional, organism-based; method in brief: as §3
[19] = molecular target: Histone-lysine N-methyltransferase EZH2 (Mus musculus) (UniProt Q61188); experiment: In vivo inhibition of Ezh2 in BALB/c nude mouse expressing KrasG12D/+ assessed as Caspase-3 cleavage expression at 50 mg/kg, iv in the presence of BTZ/NM by Immunoblot analysis; assay type: functional, organism-based; method in brief: as §5
[20] = molecular target: Histone-lysine N-methyltransferase EZH2 (Mus musculus) (UniProt Q61188); experiment: In vivo inhibition of Ezh2 in BALB/c nude mouse xenografted with KrasG12D/+ expressing NSCLC cells (unknown origin) assessed as upregulation of H3K27me3 at 50 mg/kg, iv by IHC analysis; assay type: functional, organism-based
[21] = molecular target: Histone-lysine N-methyltransferase EZH2 (Homo sapiens) (UniProt Q15910); experiment: Inhibition of Ezh2 in LPS stimulated human A549 cells assessed as enhanced NF- kappa B activity; assay type: cell-based; method in brief: as §2
[22] = molecular target: Histone-lysine N-methyltransferase EZH2 (Mus musculus) (UniProt Q61188); experiment: In vivo inhibition of EZH2 in BALB/c nude mouse xenografted with Kras G12D/+ NSCLC cells (unknown origin) assessed as H3K27me3 level at 50 mg/kg, iv for 30 days by IHC analysis; assay type: functional, organism-based; conditions: time 30.0 day
[23] = tested on: NSCLC; experiment: Antitumor activity against KrasG12D/+ expressing mouse NSCLC cells xenografted in BALB/c nude mouse assessed as reduced tumor growth at 50 mg/kg, iv in the presence of BTZ/NM; assay type: functional, organism-based
Method in brief: (§6)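 Nude mice with tail-vein Kras G12D/+;Trp53-/- grafts dosed daily with GSK126 or vehicle from day 4 (n = 7/6). BTZ and NM then given on alternating days from day 19: BTZ 0.8 mg/kg on day one, 0.2 mg/kg plus NM 5 mg/kg on day two. Luciferase imaging analyzed by two-way ANOVA; survival recorded to humane endpoint.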

[24] = molecular target: Histone-lysine N-methyltransferase EZH2 (Homo sapiens) (UniProt Q15910); experiment: Inhibition of Ezh2 in TNF-alpha stimulated human A549 cells assessed as enhanced NF- kappa B activity; assay type: cell-based; method in brief: as §2
[25] = molecular target: Histone-lysine N-methyltransferase EZH2 (Mus musculus) (UniProt Q61188); experiment: In vivo inhibition of Ezh2 in BALB/c nude mouse expressing Kras G12D/+ assessed as Erk1/2 expression level at 50 mg/kg, iv by immunoblotting analysis; assay type: functional, organism-based
[26] = tested on: NSCLC; experiment: Antitumor activity in KrasG12D/+ harbouring mouse NSCLC cells xenografted in BALB/c nude mouse assessed as reduced tumor progression; assay type: functional; conditions: dose 50.0 mg/kg, route iv
[27] = molecular target: Histone-lysine N-methyltransferase EZH2 (Mus musculus) (UniProt Q61188); experiment: In vivo inhibition of Ezh2 in BALB/c nude mouse expressing Kras G12D/+ assessed as Erk1/2 expression level at 50 mg/kg, iv by IHC staining; assay type: functional, organism-based; method in brief: as §3
[28] = molecular target: Histone-lysine N-methyltransferase EZH2 (Mus musculus) (UniProt Q61188); experiment: In vivo inhibition of Ezh2 in BALB/c nude mouse expressing KrasG12D/+ assessed as Parp1 expression at 50 mg/kg, iv in the presence of BTZ/NM by Immunoblot analysis; assay type: functional, organism-based; method in brief: as §5
[29] = tested on: NSCLC; experiment: Anti-tumor activity against Ezh2i knockdown NSCLC cells (unknown origin) xenografted in BALB/c nude mouse assessed as increase in lifespan at 50 mg/kg, iv measured for 30 days; assay type: functional, organism-based; conditions: time 30.0 day
[30] = tested on: NSCLC; experiment: Antitumor activity against KrasG12D/+ expressing mouse NSCLC cells xenografted in BALB/c nude mouse assessed as increase in survival rate at 50 mg/kg, iv in the presence of BTZ/NM; assay type: functional, organism-based; method in brief: as §6
[31] = molecular target: Histone-lysine N-methyltransferase EZH2 (Homo sapiens) (UniProt Q15910); experiment: Inhibition of Ezh2 in human A549 cells assessed as p65 phosphorylation by Immunoblot analysis; assay type: cell-based; method in brief: as §4
[32] = molecular target: Histone-lysine N-methyltransferase EZH2 (Mus musculus) (UniProt Q61188); experiment: In vivo inhibition of Ezh2 in BALB/c nude mouse expressing KrasG12D/+ assessed as increased survival rate at day 21 at 50 mg/kg, iv in the presence of BTZ/NM; assay type: functional, organism-based; method in brief: as §6

CC[C@H](C)n1cc(C)c2c(C(=O)NCc3c(C)cc(C)[nH]c3=O)cc(-c3ccc(N4CCNCC4)nc3)cc21
Activity [1]: Active | inhibition [2]: Active | Activity [3]: Active | Activity [4]: Active | inhibition [5]: Active | Activity [6]: Active | inhibition [7]: Active | inhibition [8]: Active | inhibition [9]: Active | inhibition [10]: Active | inhibition [11]: Active | inhibition [12]: Active | Activity [13]: Active | Activity [14]: Active | Activity [15]: Active | inhibition [16]: Active | Activity [17]: Active | inhibition [18]: Active | inhibition [19]: Active | inhibition [20]: Active | inhibition [21]: Active | inhibition [22]: Active | Activity [23]: Active | inhibition [24]: Active | inhibition [25]: Active | Activity [26]: Active | inhibition [27]: Active | inhibition [28]: Active | Activity [29]: Active | Activity [30]: Active | inhibition [31]: Active | inhibition [32]: Active

CC(C)C[C@H](NC(=O)[C@H](Cc1ccccc1)NC(=O)c1cnccn1)B(O)O
Activity [26]: inactive
